Data as given in publication PMC6766976 (Journal of Clinical Pharmacology, 2019).
Like-named read-outs stand apart in the source and are kept apart here.

What was measured:
[1] = cited from earlier work
[2] = format: in vivo, human
JAK 1 = conditions: cited from earlier work
[3] = Over the range of IR and ER doses evaluated in clinical studies; cited from earlier work
JAK 3 = conditions: cited from earlier work
[4] = cited from earlier work; remark: listed apart in the source
[5] = cited from earlier work; remark: listed apart in the source
Tyk2 = conditions: cited from earlier work
[6] = Safety and tolerability assessments in the hepatic impairment study; format: in vivo, human; conditions: Single 15-mg dose
Summary of the method: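 Open-label, single-dose study in subjects with mild or moderate hepatic impairment (Child-Pugh) and normal-function controls. Subjects were confined from the day before dosing and given the oral extended-release test compound after a 10-hour fast, then fasted 4 h post-dose. Adverse events, hematology, blood chemistry, vital signs, ECGs and physical exams were monitored. Treatment-emergent events were tabulated per hepatic group by MedDRA class and term.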

cytochrome P450 (CYP) 3A = conditions: cited from earlier work
JAK 2 = conditions: cited from earlier work
plasma proteins = conditions: ref data on file at AbbVie; cited from earlier work
[7] = cited from earlier work; remark: listed apart in the source
[8] = Moderate hepatic impairment (outlier excluded)
[9] = Subjects with mild and moderate hepatic impairment
[10] = IR formulation, relative to upadacitinib alone

AUC lower compared with mean AUC in subjects with normal hepatic function ([2]; 1 subject in the moderate hepatic impairment group (excluded from analyses)): approximately 70%
Plasma concentration at 120 hours ([2]; All subjects and all groups, lower limit of quantitation 0.05 ng/mL): below the assay limit of quantification
AUC central value higher compared with normal hepatic function ([2]; Mild hepatic impairment): 28%
Cmax central value compared with normal hepatic function ([2]; Mild hepatic impairment): similar
β (terminal-phase elimination rate constant) versus normal hepatic function ([2]; Mild hepatic impairment, ANCOVA): no statistically significant difference
AUC central value higher compared with normal hepatic function [2, 8]: 24%
Cmax central value higher compared with normal hepatic function [2, 8]: 43%
Increase in upadacitinib exposure, AUC [2, 9]: < 30%
Increase in upadacitinib exposure, Cmax [2, 9]: < 45%
Structure (SMILES): CC[C@@H]1CN(C(=O)NCC(F)(F)F)C[C@@H]1c1cnc2cnc3[nH]ccc3n12 [upadacitinib]
Increase in upadacitinib exposure with a high-fat meal [1]: Approximately 20%
Inhibition of JAK 1 (JAK 1): potently inhibits
Plasma exposure dose and time dependence [3]: approximately dose proportional and time independent
Potency against JAK 3 compared with JAK 1 (JAK 3): less potent
Impact of baseline AST, ALT and bilirubin on upadacitinib exposure ([4]; Phase 1 to 3 studies, healthy subjects and subjects with RA): no impact
Correlation of CYP2D6 metabolic phenotype with upadacitinib clearance [4]: not correlated
Effect of age, weight, sex, race and ethnicity on upadacitinib exposure [4]: no clinically relevant effect
Dose eliminated unchanged in urine ([5]; IR dose): Approximately 20%
Dose eliminated in urine and feces as metabolites ([5]; ref data on file at AbbVie): approximately 30%
Potency against Tyk2 compared with JAK 1 (Tyk2): less potent
Changes in vital signs or hematology measurements [6]: No clinically significant changes
Tolerability ([6]; all subjects): well tolerated
Substrate status for cytochrome P450 (CYP) 3A (cytochrome P450 (CYP) 3A; Evaluated in phase 1 drug-interaction study with ketoconazole): nonsensitive substrate
Increase in plasma AUC with coadministration of ketoconazole (cytochrome P450 (CYP) 3A; [10]): 75%
Increase in plasma Cmax with coadministration of ketoconazole (cytochrome P450 (CYP) 3A; [10]): 70%
Potency against JAK 2 compared with JAK 1 (JAK 2): less potent
Plasma protein binding (plasma proteins): not extensively bound to plasma proteins
AUC higher compared with normal renal function ([7]; Mild renal impairment): 18%
Cmax compared with normal renal function ([7]; Mild, moderate and severe renal impairment): similar
AUC higher compared with normal renal function ([7]; Moderate renal impairment): 33%
AUC higher compared with normal renal function ([7]; Severe renal impairment): 44%
